In assay [1] the target is T1, Oxysterols receptor LXR-alpha (Homo sapiens, UniProt Q13133).
T1 sequence (Q13133 whole entry): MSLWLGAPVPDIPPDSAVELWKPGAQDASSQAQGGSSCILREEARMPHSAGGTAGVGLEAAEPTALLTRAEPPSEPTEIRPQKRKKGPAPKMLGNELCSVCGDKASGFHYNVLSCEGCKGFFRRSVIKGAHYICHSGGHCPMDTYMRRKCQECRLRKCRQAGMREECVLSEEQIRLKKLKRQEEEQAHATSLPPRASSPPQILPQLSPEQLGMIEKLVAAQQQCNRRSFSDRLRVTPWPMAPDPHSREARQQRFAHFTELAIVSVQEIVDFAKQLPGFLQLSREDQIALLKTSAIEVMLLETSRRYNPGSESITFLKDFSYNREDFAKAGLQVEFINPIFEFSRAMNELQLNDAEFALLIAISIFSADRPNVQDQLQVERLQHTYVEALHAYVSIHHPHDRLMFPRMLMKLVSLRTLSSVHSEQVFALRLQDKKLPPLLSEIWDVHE
Description: Transactivation of recombinant GAL4-fused human LXRalpha LBD (163 to 447 residues) expressed in human L02 cells measured after 24 hrs by luciferase reporter gene assay. It counts as cell-based. (In a reporter assay the amount or activity of a reporter protein is the signal.)

Assay [2] addresses Tyrosine-protein phosphatase non-receptor type 6 (Homo sapiens, UniProt P29350). Description: Inhibition of recombinant human SHP1 expressed in Escherichia coli […] preincubated for 15 mins followed by substrate addition and measured after 60 mins. The method in brief: (§1)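 Recombinant human phosphatases were expressed in E. coli and purified. Enzyme and compound were preincubated for 15 min at room temperature in pH 6.5 buffer (50 mM HEPES, 100 mM NaCl, 1 mM EDTA, 1 mM DTT). Buffer containing 50 mM pNPP was then added and the mix incubated for 60 min at 37 °C. Product p-nitrophenol was read at 405 nm. Assays were run in triplicate and IC50 derived.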

Assay [3] relates to Colletotrichum gloeosporioides. The assay is described as follows: Antifungal activity against Colletotrichum gloeosporioides HNM 1003 assessed as growth inhibition at 0.6 mM measured after 48 hrs by microbroth dilution method. The class given is functional. The conditions noted are these: HNM 1003, 48 h, read-out: GI. The method in brief: (§2)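 Fungi were grown on PDA plates for 6−8 days at 30 °C, then the mycelia were moved into PD medium and filtered through cotton to give a spore suspension. Each well held PD medium, sample from a 10 mg/mL DMSO stock at about 0.6 mM, and spores (1 × 10^6 CFU). DMSO served as the negative control. OD600 was read at 0 and 48 h at 28 °C and percent growth inhibition calculated.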

The target in assay [4] is T2, Tyrosine-protein phosphatase non-receptor type 1 (Homo sapiens) (UniProt P18031).
T2 sequence (whole entry): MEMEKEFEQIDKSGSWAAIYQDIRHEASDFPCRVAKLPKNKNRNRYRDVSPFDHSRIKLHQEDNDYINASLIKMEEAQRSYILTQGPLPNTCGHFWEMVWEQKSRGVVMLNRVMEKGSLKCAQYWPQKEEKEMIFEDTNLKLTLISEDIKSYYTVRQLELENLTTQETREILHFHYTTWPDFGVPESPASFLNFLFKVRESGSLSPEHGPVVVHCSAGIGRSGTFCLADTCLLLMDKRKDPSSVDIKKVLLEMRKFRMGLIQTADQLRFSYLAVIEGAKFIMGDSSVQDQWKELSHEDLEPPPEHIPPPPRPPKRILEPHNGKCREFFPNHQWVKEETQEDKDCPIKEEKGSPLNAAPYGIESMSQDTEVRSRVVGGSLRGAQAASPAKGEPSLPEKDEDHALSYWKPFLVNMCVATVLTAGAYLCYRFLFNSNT
The assay is described as follows: Inhibition of recombinant human PTP1B expressed in Escherichia coli […] preincubated for 15 mins followed by substrate addition and measured after 60 mins. Put shortly:
as §1

For assay [5], the target named is Indoleamine 2,3-dioxygenase 1 (Homo sapiens, UniProt P14902). The assay is described as follows: Inhibition of recombinant human IDO1 expressed in Escherichia coli […] preincubated for 15 mins followed by substrate addition and measured after 60 mins.
Indoleamine 2,3-dioxygenase 1, sequence (P14902 whole entry, looked up): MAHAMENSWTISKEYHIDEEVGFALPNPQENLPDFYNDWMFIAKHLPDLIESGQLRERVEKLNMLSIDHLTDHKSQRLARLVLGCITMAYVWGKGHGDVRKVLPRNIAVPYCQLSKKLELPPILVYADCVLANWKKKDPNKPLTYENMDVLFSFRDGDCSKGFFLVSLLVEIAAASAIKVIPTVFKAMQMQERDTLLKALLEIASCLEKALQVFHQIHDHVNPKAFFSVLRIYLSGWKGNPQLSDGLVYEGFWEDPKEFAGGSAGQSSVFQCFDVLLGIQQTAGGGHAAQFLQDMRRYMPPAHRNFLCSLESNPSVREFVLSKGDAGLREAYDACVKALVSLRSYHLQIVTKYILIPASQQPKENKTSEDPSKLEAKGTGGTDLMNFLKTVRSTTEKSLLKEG
The next assay deals with Curvularia australiensis. The assay is described as follows: Antifungal activity against Curvularia australiensis BY01 assessed as growth inhibition at 0.6 mM measured after 48 hrs by microbroth dilution method. It counts as functional. As to conditions: BY01, 48 h, read-out: GI. The method in brief:
as §2

In assay [6] the target is L-lactate dehydrogenase A chain (Homo sapiens) (UniProt P00338). Description: Inhibition of recombinant human LDHA expressed in Escherichia coli […] preincubated for 15 mins followed by substrate addition and measured after 60 mins.
Assay [7] has as its target T3, Tyrosine-protein phosphatase non-receptor type 2 (Homo sapiens) (UniProt P17706).
T3 sequence (whole entry): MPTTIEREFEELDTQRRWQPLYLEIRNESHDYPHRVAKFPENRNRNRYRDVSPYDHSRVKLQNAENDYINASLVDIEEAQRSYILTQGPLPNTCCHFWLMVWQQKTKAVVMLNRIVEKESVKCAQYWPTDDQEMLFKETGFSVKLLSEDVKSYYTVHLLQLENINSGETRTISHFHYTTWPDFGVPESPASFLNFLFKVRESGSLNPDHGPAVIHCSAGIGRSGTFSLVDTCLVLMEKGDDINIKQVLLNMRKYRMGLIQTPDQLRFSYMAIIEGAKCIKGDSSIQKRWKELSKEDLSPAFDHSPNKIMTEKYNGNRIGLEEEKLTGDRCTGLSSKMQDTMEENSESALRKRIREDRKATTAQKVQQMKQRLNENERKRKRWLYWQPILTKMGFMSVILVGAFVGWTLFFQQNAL
The assay is described as follows: Inhibition of recombinant human TCPTP expressed in Escherichia coli […] preincubated for 15 mins followed by substrate addition and measured after 60 mins. Put shortly:
as §1

The next assay has as its system Fusarium oxysporum. The assay is described as follows: Antifungal activity against Fusarium oxysporum HNM 1003 assessed as growth inhibition at 0.6 mM measured after 48 hrs by microbroth dilution method. The conditions noted are these: HNM 1003, 48 h, read-out: GI. The class given is functional. The method in brief: as §2
Assay [8] concerns the target T4, Tyrosine-protein phosphatase non-receptor type 11 (Homo sapiens) (UniProt Q06124).
T4 sequence (whole entry): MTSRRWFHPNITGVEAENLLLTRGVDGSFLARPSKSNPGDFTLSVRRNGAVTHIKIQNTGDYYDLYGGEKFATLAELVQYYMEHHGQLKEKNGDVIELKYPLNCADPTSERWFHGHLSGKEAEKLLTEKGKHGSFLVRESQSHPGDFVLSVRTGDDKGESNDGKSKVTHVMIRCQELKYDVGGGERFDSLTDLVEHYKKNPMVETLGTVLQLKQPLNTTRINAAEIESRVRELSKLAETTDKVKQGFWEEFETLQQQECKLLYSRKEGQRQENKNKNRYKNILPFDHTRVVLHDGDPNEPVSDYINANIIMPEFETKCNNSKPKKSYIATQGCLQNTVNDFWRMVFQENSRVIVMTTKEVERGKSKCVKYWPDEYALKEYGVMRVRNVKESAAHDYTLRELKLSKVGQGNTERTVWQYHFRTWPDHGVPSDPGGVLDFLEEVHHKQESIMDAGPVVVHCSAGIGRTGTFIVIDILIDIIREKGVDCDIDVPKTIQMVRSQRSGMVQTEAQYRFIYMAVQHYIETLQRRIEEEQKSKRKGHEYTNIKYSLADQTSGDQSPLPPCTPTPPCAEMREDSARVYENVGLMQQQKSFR
Description: Inhibition of recombinant human SHP2 expressed in Escherichia coli […] preincubated for 15 mins followed by substrate addition and measured after 60 mins. The method in brief:
as §1

In a further assay the test system is Pyricularia oryzae. Description: Antifungal activity against Pyricularia oryzae HNM 1003 assessed as growth inhibition at 0.6 mM measured after 48 hrs by microbroth dilution method. The conditions noted are these: HNM 1003, 48 h, read-out: GI. It counts as functional.
The target in assay [9] is T5, Tyrosine-protein phosphatase non-receptor type 9 (Homo sapiens) (UniProt P43378).
T5 sequence (whole entry): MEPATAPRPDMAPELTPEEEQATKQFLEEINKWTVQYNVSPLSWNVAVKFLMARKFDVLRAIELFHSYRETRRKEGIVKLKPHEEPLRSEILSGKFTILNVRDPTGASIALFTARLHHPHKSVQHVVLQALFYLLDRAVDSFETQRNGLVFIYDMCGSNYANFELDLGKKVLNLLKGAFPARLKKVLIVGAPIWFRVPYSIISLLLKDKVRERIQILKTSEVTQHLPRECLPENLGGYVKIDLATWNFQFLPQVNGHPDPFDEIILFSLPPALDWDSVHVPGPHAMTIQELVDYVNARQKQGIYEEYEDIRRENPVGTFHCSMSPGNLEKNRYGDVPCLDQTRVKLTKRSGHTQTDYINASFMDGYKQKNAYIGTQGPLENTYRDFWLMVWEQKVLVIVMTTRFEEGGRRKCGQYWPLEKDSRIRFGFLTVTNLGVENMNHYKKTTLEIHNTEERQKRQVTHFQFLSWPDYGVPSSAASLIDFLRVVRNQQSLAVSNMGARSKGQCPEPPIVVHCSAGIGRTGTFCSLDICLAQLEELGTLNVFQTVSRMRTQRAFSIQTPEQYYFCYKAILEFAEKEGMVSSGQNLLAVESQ
Description: Inhibition of recombinant human MEG2 expressed in Escherichia coli […] preincubated for 15 mins followed by substrate addition and measured after 60 mins. The method in brief:
as §1

This is an account of results in ChEMBL document CHEMBL4392864, “Diketopiperazine-Type Alkaloids from a Deep-Sea-Derived Aspergillus puniceus Fungus and Their Effects on Liver X Receptor α” (J Nat Prod, 2019).

The structures appear in SMILES notation. Calls of active or inactive are those of the source. The calls are words filed in the database; no cut-off is given here. Bounds are passed on as bounds.

Tyrosine-protein phosphatase non-receptor type 6, sequence (P29350 whole entry): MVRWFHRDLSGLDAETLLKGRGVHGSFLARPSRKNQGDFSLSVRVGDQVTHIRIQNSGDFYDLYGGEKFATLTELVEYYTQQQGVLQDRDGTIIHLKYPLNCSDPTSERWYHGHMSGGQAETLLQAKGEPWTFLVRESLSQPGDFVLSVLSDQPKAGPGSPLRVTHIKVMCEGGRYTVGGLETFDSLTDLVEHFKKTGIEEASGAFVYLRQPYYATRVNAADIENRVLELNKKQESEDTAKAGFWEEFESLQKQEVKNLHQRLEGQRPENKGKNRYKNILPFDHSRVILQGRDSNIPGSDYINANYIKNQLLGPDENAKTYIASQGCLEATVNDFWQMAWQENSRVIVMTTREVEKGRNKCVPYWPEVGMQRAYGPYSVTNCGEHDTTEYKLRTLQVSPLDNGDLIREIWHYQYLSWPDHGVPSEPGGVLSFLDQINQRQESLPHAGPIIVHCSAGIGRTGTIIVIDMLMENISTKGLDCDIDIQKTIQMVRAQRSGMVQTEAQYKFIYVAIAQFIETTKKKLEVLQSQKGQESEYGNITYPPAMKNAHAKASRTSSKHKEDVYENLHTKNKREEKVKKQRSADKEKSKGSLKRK

On to `CO[C@]1(Cc2ccccc2)NC(=O)[C@@H](C)n2c1nc1c(O)cccc1c2=O`, for which, in [1], the concentration giving a half-maximal response (EC50) – broadly, the concentration giving half of the maximal effect – is 5.1 µM. Moreover, the inhibition result in [2], in assay [4], in assay [5], in assay [6], in assay [7] and in assay [8] was “inactive” throughout. Moreover, the inhibition entry in assay [9] was “inactive”. For the same molecule, the inhibition of growth at 600 µM (in assay [3]; with Curvularia australiensis; in the assay with Fusarium oxysporum; in the assay on Pyricularia oryzae) was < 50% in each case.
`C[C@@H]1C(=O)N/C(=C\c2ccccc2)c2nc3c(c(=O)n21)C=CC=CO3`: in assay [1], the EC50 stood at 50 µM. The inhibition entry in [2], in assay [4], in assay [5], in assay [6], in [7] and in [8] was “inactive” each time. The inhibition result in [9] was “inactive”. The inhibition of growth at 600 µM (in [3]; with Curvularia australiensis; in the assay on Fusarium oxysporum; in the assay on Pyricularia oryzae) was < 50% each time.
On to `C[C@@H]1C(=O)N[C@@](O)(Cc2ccccc2)c2nc3c(c(=O)n21)C=CC=CO3`, for which the half-maximal effective concentration (EC50) in [1] was 16 µM. The inhibition result in assay [2], in assay [4], in assay [5], in assay [6], in [7] and in [8] was “inactive” in each case. For the same molecule, the inhibition entry in assay [9] is “inactive”. The inhibition of growth at 600 µM (in assay [3]; in the assay on Curvularia australiensis; with Fusarium oxysporum; with Pyricularia oryzae) was < 50% throughout.
On to `CO[C@@]1(Cc2ccccc2)NC(=O)[C@@H](C)n2c1nc1c(c2=O)C=CC=CO1`, for which the EC50 in assay [1] was 15 µM. The inhibition entry in [2], in assay [4], in [5], in [6], in [7] and in assay [8] was “inactive” throughout. The inhibition result in assay [9] is “inactive”. Further, the inhibition of growth at 600 µM (in [3]; in the assay with Curvularia australiensis; with Fusarium oxysporum; in the assay with Pyricularia oryzae) was < 50% in each case.
For the molecule `C[C@@H]1C(=O)N[C@@](O)(Cc2ccccc2)c2nc3c(O)cccc3c(=O)n21`, the EC50 in [1] was determined as 1.7 µM. For the same molecule, the inhibition entry in [2], in [4], in assay [5], in assay [6], in assay [7] and in assay [8] was “inactive” in each case. The inhibition result in assay [9] was “inactive”. The inhibition of growth at 600 µM (in assay [3]; in the assay with Curvularia australiensis; in the assay with Fusarium oxysporum; with Pyricularia oryzae) was < 50% in each case.
For the molecule `CO[C@]1(Cc2ccccc2)NC(=O)[C@@H](C)n2c1nc1c(c2=O)C=CC=CO1`, the EC50 in [1] is 15 µM. The inhibition entry in assay [2], in assay [4], in assay [5], in assay [6], in assay [7] and in [8] was “inactive” in each case. For the same molecule, the inhibition result in assay [9] is “inactive”. Further, the inhibition of growth at 600 µM (in assay [3]; in the assay on Curvularia australiensis; in the assay with Fusarium oxysporum; in the assay with Pyricularia oryzae) was < 50% each time.
For `C[C@@H]1C(=O)N[C@](O)(Cc2ccccc2)c2nc3c(O)cccc3c(=O)n21`, the EC50 in assay [1] stood at 5.3 µM. Further, the inhibition entry in assay [2], in [4], in [5], in assay [6], in assay [7] and in assay [8] was “inactive” throughout. In addition, the inhibition result in assay [9] was “inactive”. Further, the inhibition of growth at 600 µM (in [3]; in the assay on Curvularia australiensis; with Fusarium oxysporum; in the assay on Pyricularia oryzae) was < 50% each time.
